Experiments:
Type in all cases: functional
[1] = Herbicidal activity against semen euphorbiae assessed as inhibition of weed growth at 500 ug/mL measured 15 days post compound treatment by pot-culture method; conditions: 360 h; read-out: GI
Summary of the method: (§1)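 Pot-culture assay on whole plants. Compounds were dissolved in toluene, diluted in water, and emulsified with a drop of Tween 80. Five parallel tests per compound, each compared with an untreated control, read as the ratio of growth inhibition. The 500 µg/mL level was the preliminary screen; the follow-up used 0.9375–15 µg/mL on cucumber, rice and semen euphorbiae.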

Cucumis sativus [2] = experiment: Herbicidal activity against Cucumis sativus jinyou 15 (cucumber) assessed as inhibition of weed growth at 500 ug/mL measured 15 days post compound treatment by pot-culture method; conditions: jinyou 15, 360 h, read-out: GI; summary of the method: as §1
Cucumis sativus [3] = experiment: Herbicidal activity against Cucumis sativus jinyou 15 (cucumber) assessed as inhibition of weed growth at 3.75 ug/mL measured 15 days post compound treatment by pot-culture method; conditions: jinyou 15, 360 h, read-out: GI; summary of the method: as §1
Echinochloa crus-galli [4] = experiment: Herbicidal activity against semen euphorbiae assessed as inhibition of weed growth at 7.5 ug/mL measured 15 days post compound treatment by pot-culture method; conditions: 360 h, read-out: GI; summary of the method: as §1
Oryza sativa [5] = experiment: Toxicity against Oryza sativa xiuanyou 63 (rice) assessed as growth inhibition at 7.5 ug/mL measured 15 days post compound treatment by pot-culture method; conditions: xiuanyou 63, 360 h, read-out: GI; summary of the method: as §1
Oryza sativa [6] = experiment: Toxicity against Oryza sativa xiuanyou 63 (rice) assessed as growth inhibition at 0.9375 ug/mL measured 15 days post compound treatment by pot-culture method; conditions: xiuanyou 63, 360 h, read-out: GI; summary of the method: as §1
Echinochloa crus-galli [7] = experiment: Herbicidal activity against semen euphorbiae assessed as inhibition of weed growth at 0.9375 ug/mL measured 15 days post compound treatment by pot-culture method; conditions: 360 h, read-out: GI; summary of the method: as §1
Oryza sativa [8] = experiment: Toxicity against Oryza sativa xiuanyou 63 (rice) assessed as growth inhibition at 15 ug/mL measured 15 days post compound treatment by pot-culture method; conditions: xiuanyou 63, 360 h, read-out: GI; summary of the method: as §1
Echinochloa crus-galli [9] = experiment: Herbicidal activity against semen euphorbiae assessed as inhibition of weed growth at 15 ug/mL measured 15 days post compound treatment by pot-culture method; conditions: 360 h, read-out: GI; summary of the method: as §1
Cucumis sativus [10] = experiment: Herbicidal activity against Cucumis sativus jinyou 15 (cucumber) assessed as inhibition of weed growth at […] measured 15 days post compound treatment by pot-culture method; conditions: jinyou 15, 360 h, read-out: GI; summary of the method: as §1
Oryza sativa [11] = experiment: Toxicity against Oryza sativa xiuanyou 63 (rice) assessed as growth inhibition at 3.75 ug/mL measured 15 days post compound treatment by pot-culture method; conditions: xiuanyou 63, 360 h, read-out: GI; summary of the method: as §1
Echinochloa crus-galli [12] = experiment: Herbicidal activity against semen euphorbiae assessed as inhibition of weed growth at 3.75 ug/mL measured 15 days post compound treatment by pot-culture method; conditions: 360 h, read-out: GI; summary of the method: as §1
Oryza sativa [13] = experiment: Toxicity against Oryza sativa xiuanyou 63 (rice) assessed as growth inhibition at 1.875 ug/mL measured 15 days post compound treatment by pot-culture method; conditions: xiuanyou 63, 360 h, read-out: GI; summary of the method: as §1
Echinochloa crus-galli [14] = experiment: Herbicidal activity against semen euphorbiae assessed as inhibition of weed growth at 1.875 ug/mL measured 15 days post compound treatment by pot-culture method; conditions: 360 h, read-out: GI; summary of the method: as §1

| Compound | inhibition of growth at 500 µg/mL [1] | inhibition of growth at 500 µg/mL (Cucumis sativus [2]) | also measured |
| --- | --- | --- | --- |
| CCN(CC)C(=O)n1cnc([Se](=O)(=O)c2ccccc2)n1 | 4.18% | 8.75% | – |
| CCN(CC)C(=O)n1cnc([Se](=O)(=O)c2ccc(F)c(F)c2)n1 | 44.3% | 44% | – |
| CCN(CC)C(=O)n1cnc([Se](=O)(=O)c2cccc(C(F)(F)F)c2)n1 | 25.2% | 18.5% | – |
| CCN(CC)C(=O)n1cnc([Se](=O)(=O)c2c(C)cccc2C)n1 | 100% | 100% | inhibition of growth at 3.75 µg/mL (Cucumis sativus [3]): 100%; inhibition of growth at 7.5 µg/mL (Echinochloa crus-galli [4]): 88.9%; inhibition of growth at 7.5 µg/mL (Oryza sativa [5]): 2.8% |
| CCN(CC)C(=O)n1cnc([Se](=O)(=O)c2ccc(Cl)cc2)n1 | 17% | 18.6% | – |
| CCN(CC)C(=O)n1cnc([Se](=O)(=O)c2c(C)cc(C)cc2C)n1 | 100% | 100% | inhibition of growth at 3.75 µg/mL (Cucumis sativus [3]): 100%; inhibition of growth at 7.5 µg/mL (Echinochloa crus-galli [4]): 91.1%; inhibition of growth at 7.5 µg/mL (Oryza sativa [5]): 8.3% |
| CCN(CC)C(=O)n1cnc([Se](=O)(=O)c2ccc([N+](=O)[O-])cc2)n1 | 46.4% | 26.9% | – |
| CCN(CC)C(=O)n1cnc([Se](=O)(=O)c2ccc(F)cc2F)n1 | 53.9% | 33.9% | – |
| CCN(CC)C(=O)n1cnc([Se](=O)(=O)c2ccc(C(F)(F)F)c(Cl)c2)n1 | 45.6% | 15.3% | – |
| CCN(CC)C(=O)n1cnc([Se](=O)(=O)c2ccc(F)c(Cl)c2)n1 | 39.6% | 10.7% | – |
| CCN(CC)C(=O)n1cnc([Se](=O)(=O)c2ccc(OC)cc2)n1 | 63.9% | 30.3% | – |
| CCN(CC)C(=O)n1cnc([Se](=O)(=O)c2ccc(C)cc2C)n1 | 51% | 42% | – |
| CCN(CC)C(=O)n1cnc(S(=O)(=O)c2c(C)cc(C)cc2C)n1 [CAFENSTROLE] | 100% | 100% | inhibition of growth at 0.9375 µg/mL (Oryza sativa [6]): 0%; inhibition of growth at 0.9375 µg/mL (Echinochloa crus-galli [7]): 17.8%; inhibition of growth at 15 µg/mL (Oryza sativa [8]): 100%; inhibition of growth at 15 µg/mL (Echinochloa crus-galli [9]): 100%; inhibition of growth (Cucumis sativus [10]): 100%; inhibition of growth at 3.75 µg/mL (Oryza sativa [11]): 47.2%; inhibition of growth at 7.5 µg/mL (Echinochloa crus-galli [4]): 95.6%; inhibition of growth at 7.5 µg/mL (Oryza sativa [5]): 72%; inhibition of growth at 3.75 µg/mL (Echinochloa crus-galli [12]): 84.4%; inhibition of growth at 1.875 µg/mL (Oryza sativa [13]): 13.9%; inhibition of growth at 1.875 µg/mL (Echinochloa crus-galli [14]): 46.7% |

Reference: ChEMBL document CHEMBL3046601, “Synthesis and herbicidal activity of N,N-diethyl-3-(arylselenonyl)-1H-1,2,4-triazole-1-carboxamide” (2006)
